Assays:
Format in all cases: functional
Staphylococcus aureus [1] = experiment: Antimicrobial activity against methicillin-sensitive Staphylococcus aureus ATCC 29213 after 18 hrs by agar dilution assay; details: ATCC 29213, 18 h
Staphylococcus aureus [2] = experiment: Antimicrobial activity against methicillin-sensitive Staphylococcus aureus isolate 15 after 18 hrs by agar dilution assay; details: isolate 15, 18 h
Staphylococcus aureus [3] = experiment: Antimicrobial activity against methicillin-sensitive Staphylococcus aureus isolate 13-17 after 18 hrs by agar dilution assay; details: isolate 13-17, 18 h
Staphylococcus aureus [4] = experiment: Antimicrobial activity against methicillin-sensitive Staphylococcus aureus isolate 13-19 after 18 hrs by agar dilution assay; details: isolate 13-19, 18 h
Staphylococcus aureus [5] = experiment: Antimicrobial activity against methicillin-sensitive Staphylococcus aureus isolate 13-20 after 18 hrs by agar dilution assay; details: isolate 13-20, 18 h
Staphylococcus aureus [6] = experiment: Antimicrobial activity against methicillin-sensitive Staphylococcus aureus isolate 13-21 after 18 hrs by agar dilution assay; details: isolate 13-21, 18 h
[7] = system: Staphylococcus epidermidis; experiment: Antimicrobial activity against methicillin-sensitive Staphylococcus epidermidis ATCC 12228 after 18 hrs by agar dilution assay; details: ATCC 12228, 18 h
[8] = system: Staphylococcus epidermidis; experiment: Antimicrobial activity against methicillin-sensitive Staphylococcus epidermidis isolate 13-1 after 18 hrs by agar dilution assay; details: isolate 13-1, 18 h
[9] = system: Staphylococcus saprophyticus; experiment: Antimicrobial activity against Staphylococcus saprophyticus ATCC 15305 after 18 hrs by agar dilution assay; details: ATCC 15305, 18 h
Staphylococcus hominis = experiment: Antimicrobial activity against Staphylococcus hominis ATCC 35982 after 18 hrs by agar dilution assay; details: ATCC 35982, 18 h
Staphylococcus aureus [10] = experiment: Antimicrobial activity against methicillin-resistant Staphylococcus aureus ATCC 33591 after 18 hrs by agar dilution assay; details: ATCC 33591, 18 h
Procedure, shortened: (§1)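 Drug-resistant S. aureus (MRSA/VISA) panel. It includes ATCC reference strains and clinical isolates from patients in Chinese hospitals. MIC was determined by standard methods and reported in μg/mL, with levofloxacin as the reference drug.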

Staphylococcus aureus [11] = experiment: Antimicrobial activity against methicillin-resistant Staphylococcus aureus isolate 13-18 after 18 hrs by agar dilution assay; details: isolate 13-18, 18 h; procedure, shortened: as §1
Staphylococcus aureus [12] = experiment: Antimicrobial activity against methicillin-resistant Staphylococcus aureus isolate 13-23 after 18 hrs by agar dilution assay; details: isolate 13-23, 18 h; procedure, shortened: as §1
Staphylococcus aureus [13] = experiment: Antimicrobial activity against methicillin-resistant Staphylococcus aureus isolate 12-3 after 18 hrs by agar dilution assay; details: isolate 12-3, 18 h; procedure, shortened: as §1
Staphylococcus aureus [14] = experiment: Antimicrobial activity against methicillin-resistant Staphylococcus aureus isolate 12-8 after 18 hrs by agar dilution assay; details: isolate 12-8, 18 h; procedure, shortened: as §1
Staphylococcus aureus [15] = experiment: Antimicrobial activity against methicillin-resistant Staphylococcus aureus isolate 12-13 after 18 hrs by agar dilution assay; details: isolate 12-13, 18 h; procedure, shortened: as §1
Staphylococcus aureus [16] = experiment: Antimicrobial activity against methicillin-resistant Staphylococcus aureus isolate 12-16 after 18 hrs by agar dilution assay; details: isolate 12-16, 18 h; procedure, shortened: as §1
Staphylococcus aureus [17] = experiment: Antimicrobial activity against methicillin-resistant Staphylococcus aureus ATCC-BAA-1708 after 18 hrs by agar dilution assay; details: ATCC-BAA-1708, 18 h; procedure, shortened: as §1
Staphylococcus aureus [18] = experiment: Antimicrobial activity against vancomycin-intermediate Staphylococcus aureus ATCC 700698 after 18 hrs by agar dilution assay; details: ATCC 700698, 18 h
Procedure, shortened: (§2)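 MICs in μg/mL against drug-resistant S. aureus (MRSA/VISA) by standard methods, with levofloxacin as the reference drug. ATCC strains were used.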

Staphylococcus aureus [19] = experiment: Antimicrobial activity against vancomycin-intermediate Staphylococcus aureus ATCC 700699 after 18 hrs by agar dilution assay; details: ATCC 700699, 18 h; procedure, shortened: as §2

Row | SMILES | MIC (Staphylococcus aureus [1]) [µg/mL] | MIC (Staphylococcus aureus [2]) [µg/mL] | MIC (Staphylococcus aureus [3]) [µg/mL] | MIC (Staphylococcus aureus [4]) [µg/mL] | MIC (Staphylococcus aureus [5]) [µg/mL] | MIC (Staphylococcus aureus [6]) [µg/mL] | MIC [7] [µg/mL] | MIC [8] [µg/mL] | MIC [9] [µg/mL] | MIC (Staphylococcus hominis) [µg/mL] | MIC (Staphylococcus aureus [10]) [µg/mL] | MIC (Staphylococcus aureus [11]) [µg/mL] | MIC (Staphylococcus aureus [12]) [µg/mL] | MIC (Staphylococcus aureus [13]) [µg/mL] | MIC (Staphylococcus aureus [14]) [µg/mL] | MIC (Staphylococcus aureus [15]) [µg/mL] | MIC (Staphylococcus aureus [16]) [µg/mL] | MIC (Staphylococcus aureus [17]) [µg/mL] | MIC (Staphylococcus aureus [18]) [µg/mL] | MIC (Staphylococcus aureus [19]) [µg/mL]
1 | COc1ccc2c(c[n+]3c4c2ccc2c5c(cc(c24)CC3)OCO5)c1OCC(=O)c1ccc(C)cc1.[Br-] | 4 | 8 | 4 | 4 | 8 | 4 | 2 | 8 | 4 | 4 | 4 | 4 | 4 | 4 | 8 | 4 | 4 | 8 | > 64 | > 64
2 | COc1ccc2c(c[n+]3c4c2ccc2c5c(cc(c24)CC3)OCO5)c1NC(=O)c1ccccn1.[Cl-] | > 64 | > 64 | > 64 | > 64 | > 64 | > 64 | > 64 | > 64 | > 64 | > 64 | > 64 | > 64 | > 64 | > 64 | > 64 | > 64 | > 64 | > 64 | > 64 | > 64
3 | COc1ccc(C(=O)COc2c(OC)ccc3c2c[n+]2c4c3ccc3c5c(cc(c34)CC2)OCO5)cc1C(F)(F)F.[Br-] | 4 | 4 | 4 | 4 | 4 | 8 | 4 | 8 | 4 | 4 | 4 | 8 | 4 | 4 | 8 | 4 | 8 | 16 | > 64 | > 64
4 | COc1ccc2c(c[n+]3c4c2ccc2c5c(cc(c24)CC3)OCO5)c1OCC(=O)c1cccc(OC(F)(F)F)c1.[Br-] | 32 | 16 | 16 | 16 | 16 | 16 | 16 | 32 | 16 | 32 | 16 | 16 | 16 | 16 | 8 | 32 | 16 | 64 | > 64 | > 64
5 | COc1ccc2c(c[n+]3c4c2ccc2c5c(cc(c24)CC3)OCO5)c1OCC(=O)c1ccc(F)cc1.[Br-] | 64 | 8 | 16 | 8 | 16 | 8 | 8 | 8 | 32 | 32 | 8 | 16 | 8 | 8 | 8 | 8 | 16 | 64 | > 64 | > 64
6 | COc1cccc(C(=O)COc2c(OC)ccc3c2c[n+]2c4c3ccc3c5c(cc(c34)CC2)OCO5)c1.[Br-] | 16 | 32 | 4 | 4 | 8 | 16 | 16 | 8 | 8 | 64 | 4 | 4 | 16 | 16 | 16 | 8 | 8 | 64 | > 64 | > 64
7 | COc1ccc2c(c[n+]3c4c2ccc2c5c(cc(c24)CC3)OCO5)c1OCC(=O)c1ccccc1.[Br-] | 16 | 32 | 16 | 16 | 32 | 16 | 8 | 64 | 16 | 32 | 16 | 32 | 16 | 16 | 16 | 32 | 32 | 32 | > 64 | > 64
8 | COc1ccc2c(c[n+]3c4c2ccc2c5c(cc(c24)CC3)OCO5)c1NCc1ccccc1.[Cl-] | 64 | 64 | 64 | 64 | 64 | 64 | 8 | 64 | 8 | 8 | 64 | 64 | 64 | 64 | 64 | 64 | 64 | 64 | 32 | > 64
9 | COc1ccc(CNc2c(OC)ccc3c2c[n+]2c4c3ccc3c5c(cc(c34)CC2)OCO5)cc1.[Cl-] |  |  |  |  |  |  | 8 | 64 | 16 | 8 |  |  |  |  |  |  |  |  | 16 | > 64
10 | C[C@H]1COc2c(N3CCN(C)CC3)c(F)cc3c(=O)c(C(=O)O)cn1c23.C[C@H]1COc2c(N3CCN(C)CC3)c(F)cc3c(=O)c(C(=O)O)cn1c23.O [LEVOFLOXACIN] | 0.06 | 0.125 | 0.125 | 0.5 | 0.125 | 0.25 | 0.06 | 0.125 | 0.5 | 0.125 | 0.125 | 32 | 32 | 32 | 32 | 32 | 32 | 16 | 32 | 2
11 | COc1ccc2c(c[n+]3c4c2ccc2c5c(cc(c24)CC3)OCO5)c1NC(=O)c1c(C)noc1C.[Cl-] | > 64 | > 64 | > 64 | > 64 | > 64 | > 64 | > 64 | > 64 | > 64 | > 64 | > 64 | > 64 | > 64 | > 64 | > 64 | > 64 | > 64 | > 64 | > 64 | > 64
12 | COc1ccc2c(c[n+]3c4c2ccc2c5c(cc(c24)CC3)OCO5)c1OCC(=O)C1CC1.[Br-] | > 64 | > 64 | > 64 | > 64 | > 64 | > 64 | > 64 | > 64 | > 64 | > 64 | > 64 | > 64 | > 64 | > 64 | > 64 | > 64 | > 64 | > 64 | > 64 | > 64
13 | COc1ccc2c(c[n+]3c4c2ccc2c5c(cc(c24)CC3)OCO5)c1NCc1ccco1.[Cl-] | 32 | 32 | 32 | 16 | 32 | 32 | 32 | 64 | 32 | 32 | 64 | 64 | 64 | 32 | 64 | 32 | 64 | > 64 | > 64 | > 64
14 | COc1ccc2c(c[n+]3c4c2ccc2c5c(cc(c24)CC3)OCO5)c1NC(=O)C12CC3CC(CC(C3)C1)C2.[Cl-] | > 64 | > 64 | > 64 | > 64 | > 64 | > 64 | > 64 | > 64 | > 64 | > 64 | > 64 | > 64 | > 64 | > 64 | > 64 | > 64 | > 64 | > 64 | > 64 | > 64

From ChEMBL document CHEMBL4145598, “Discovery and Development of 8-Substituted Cycloberberine Derivatives as Novel Antibacterial Agents against MRSA” (ACS Med Chem Lett, 2018)
